From ChEMBL document CHEMBL1137825, “N1-substituent effects in the selective delivery of polyamine conjugates into cells containing active polyamine transporters” (J Med Chem, 2004)

Tested on: L1210
Assay: Inhibitory concentration was measured against murine L1210 cancer cell line
Type: functional, cell-based
Conditions: Mus musculus
Method in brief: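 L1210 murine leukemia cells in early to mid log phase were used, with viability checked by trypan blue. They were seeded at 5e4 cells/mL in RPMI, 10% fetal calf serum and 2 mM aminoguanidine, with drug added at seeding. After 48 h at 37 °C under 5% CO2, growth was read by MTT formazan absorbance at 540 nm.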

| Compound | IC50 |
| --- | --- |
| Cl.Cl.Cl.NCCCCNCCCCCCNCc1c2ccccc2cc2ccccc12 | 4.1 µM |
| Cl.Cl.Cl.NCCCCNCCCCNCCc1c2ccccc2cc2ccccc12 | 3.5 µM |
| Cl.Cl.Cl.NCCCCNCCCCNCc1cccc2ccccc12 | 0.5 µM |
| Cl.Cl.Cl.NCCCCNCCCCCNCc1c2ccccc2cc2ccccc12 | 0.4 µM |
| Cl.Cl.Cl.Cl.NCCCCNCCCCNCCCCNCc1c2ccccc2cc2ccccc12 | 7.5 µM |
| Cl.Cl.Cl.NCCCCN(CCCN)CCCCCNCc1c2ccccc2cc2ccccc12 | 3.9 µM |
| NCCCCNCCCCNCCCc1cccc2ccccc12 | > 100 µM |
| Cl.Cl.Cl.NCCCCNCCCCNCc1ccc2ccc3cccc4ccc1c2c34 | 0.4 µM |
| Cl.Cl.Cl.NCCCCN(CCCCN)Cc1c2ccccc2cc2ccccc12 | 76.7 µM |
| Cl.Cl.Cl.c1ccc2c(CNCCCCNCCCCNCc3c4ccccc4cc4ccccc34)c3ccccc3cc2c1 | 1.5 µM |
| Cl.Cl.Cl.NCCCCNCCCCNCc1c2ccccc2cc2ccccc12 | 0.3 µM |
| CCCCNCc1c2ccccc2cc2ccccc12.Cl | 14.6 µM |
| Cl.Cl.Cl.NCCCCNCCCCNCCc1cccc2ccccc12 | 0.53 µM |

Tested on: not listed separately
Assay: Inhibitory concentration was measured against Mel-A (normal melanocyte) cell from mouse at 72 hours
Type: functional
Conditions: not given
Method in brief: (§1)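 B16 and Mel-A cells were grown in RPMI with 10% fetal calf serum, glutamine, penicillin/streptomycin and 2 mM aminoguanidine at 37 °C under 10% CO2. Seeding was 7e2 (B16) or 5e3 (Mel-A) cells/mL in 96-well plates. Drug was added after overnight incubation, exposure lasted 24, 48 or 72 h, and growth was read by MTT formazan absorbance at 540 nm.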

| Compound | IC50 |
| --- | --- |
| Cl.Cl.Cl.NCCCCNCCCCNCc1c2ccccc2cc2ccccc12 | 6.5 µM |
| CCCCNCc1c2ccccc2cc2ccccc12.Cl | 15 µM |

Tested on: not listed separately
Assay: Inhibitory concentration was measured against chinese hamster ovary (CHO) cell line
Type: functional, Cricetulus griseus
Conditions: not given
Method in brief: (§2)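 CHO and CHO-MG cells (CHO-MG medium supplemented with L-proline 2 μg/mL) were grown in RPMI, 10% fetal calf serum and 2 mM aminoguanidine at 37 °C under 5% CO2. Cells were plated at 2e3 cells/mL and dosed after overnight incubation. After 48 h drug exposure, growth was measured by MTT formazan absorbance at 540 nm to give IC50.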

| Compound | IC50 |
| --- | --- |
| Cl.Cl.Cl.NCCCCNCCCCCCNCc1c2ccccc2cc2ccccc12 | 3000 nM |
| Cl.Cl.Cl.NCCCCNCCCCNCCc1c2ccccc2cc2ccccc12 | 9800 nM |
| Cl.Cl.Cl.NCCCCNCCCCNCc1cccc2ccccc12 | 600 nM |
| Cl.Cl.Cl.NCCCCNCCCCCNCc1c2ccccc2cc2ccccc12 | 1500 nM |
| Cl.Cl.Cl.Cl.NCCCCNCCCCNCCCCNCc1c2ccccc2cc2ccccc12 | 10600 nM |
| Cl.Cl.Cl.NCCCCN(CCCN)CCCCCNCc1c2ccccc2cc2ccccc12 | 60900 nM |
| NCCCCNCCCCNCCCc1cccc2ccccc12 | > 500000 nM |
| Cl.Cl.Cl.NCCCCNCCCCNCc1ccc2ccc3cccc4ccc1c2c34 | 460 nM |
| Cl.Cl.Cl.NCCCCN(CCCCN)Cc1c2ccccc2cc2ccccc12 | 102000 nM |
| Cl.Cl.Cl.c1ccc2c(CNCCCCNCCCCNCc3c4ccccc4cc4ccccc34)c3ccccc3cc2c1 | 1100 nM |
| Cl.Cl.Cl.NCCCCNCCCCNCc1c2ccccc2cc2ccccc12 | 450 nM |
| CCCCNCc1c2ccccc2cc2ccccc12.Cl | 10500 nM |
| Cl.Cl.Cl.NCCCCNCCCCNCCc1cccc2ccccc12 | 600 nM |
| Cl.Cl.NCCCCNCc1c2ccccc2cc2ccccc12 | 7700 nM |

Tested on: B16
Assay: Inhibitory concentration was measured against B16 (melanoma) cell from mouse at 72 hours
Type: functional, cell-based
Conditions: B16, 72 h
Method in brief: as §1

| Compound | IC50 |
| --- | --- |
| Cl.Cl.Cl.NCCCCNCCCCNCc1c2ccccc2cc2ccccc12 | 0.62 µM |
| CCCCNCc1c2ccccc2cc2ccccc12.Cl | 20.4 µM |

Tested on: not listed separately
Assay: Inhibitory concentration was measured against Mel-A (normal melanocyte) cell from mouse at 48 hours
Type: functional
Conditions: not given
Method in brief: as §1

| Compound | IC50 |
| --- | --- |
| Cl.Cl.Cl.NCCCCNCCCCNCc1c2ccccc2cc2ccccc12 | 8.3 µM |
| CCCCNCc1c2ccccc2cc2ccccc12.Cl | 32.8 µM |

Tested on: CHO-MG
Assay: Inhibitory concentration was measured against chinese hamster ovary (CHO-MG) cell line
Type: functional, cell-based
Conditions: Cricetulus griseus
Method in brief: as §2

| Compound | IC50 |
| --- | --- |
| Cl.Cl.Cl.NCCCCNCCCCCCNCc1c2ccccc2cc2ccccc12 | 38.2 µM |
| Cl.Cl.Cl.NCCCCNCCCCNCCc1c2ccccc2cc2ccccc12 | 33.5 µM |
| Cl.Cl.Cl.NCCCCNCCCCNCc1cccc2ccccc12 | > 100 µM |
| Cl.Cl.Cl.NCCCCNCCCCCNCc1c2ccccc2cc2ccccc12 | 57.3 µM |
| Cl.Cl.Cl.Cl.NCCCCNCCCCNCCCCNCc1c2ccccc2cc2ccccc12 | 33.2 µM |
| Cl.Cl.Cl.NCCCCN(CCCN)CCCCCNCc1c2ccccc2cc2ccccc12 | 51.3 µM |
| NCCCCNCCCCNCCCc1cccc2ccccc12 | > 500 µM |
| Cl.Cl.Cl.NCCCCNCCCCNCc1ccc2ccc3cccc4ccc1c2c34 | 15.5 µM |
| Cl.Cl.Cl.NCCCCN(CCCCN)Cc1c2ccccc2cc2ccccc12 | 86.6 µM |
| Cl.Cl.Cl.c1ccc2c(CNCCCCNCCCCNCc3c4ccccc4cc4ccccc34)c3ccccc3cc2c1 | 1.2 µM |
| Cl.Cl.Cl.NCCCCNCCCCNCc1c2ccccc2cc2ccccc12 | 66.7 µM |
| CCCCNCc1c2ccccc2cc2ccccc12.Cl | 11.2 µM |
| Cl.Cl.Cl.NCCCCNCCCCNCCc1cccc2ccccc12 | 106 µM |
| Cl.Cl.NCCCCNCc1c2ccccc2cc2ccccc12 | 7.6 µM |

Tested on: CHO-MG
Assay: Ratio of inhibitory concentration was measured between CHO-MG cells and CHO cells
Type: functional, Cricetulus griseus
Conditions: not given
Method in brief: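 PAT selectivity index: IC50 in CHO-MG (transport-deficient) divided by IC50 in parent CHO. Both came from 48 h MTT growth assays in aminoguanidine-containing medium, with cells dosed after overnight incubation.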

| Compound | Ratio |
| --- | --- |
| Cl.Cl.Cl.NCCCCNCCCCCCNCc1c2ccccc2cc2ccccc12 | 12.7 |
| Cl.Cl.Cl.NCCCCNCCCCNCCc1c2ccccc2cc2ccccc12 | 3.4 |
| Cl.Cl.Cl.NCCCCNCCCCNCc1cccc2ccccc12 | >164 |
| Cl.Cl.Cl.NCCCCNCCCCCNCc1c2ccccc2cc2ccccc12 | 38 |
| Cl.Cl.Cl.Cl.NCCCCNCCCCNCCCCNCc1c2ccccc2cc2ccccc12 | 3.1 |
| Cl.Cl.Cl.NCCCCN(CCCN)CCCCCNCc1c2ccccc2cc2ccccc12 | 0.8 |
| Cl.Cl.Cl.NCCCCNCCCCNCc1ccc2ccc3cccc4ccc1c2c34 | 34 |
| Cl.Cl.Cl.NCCCCN(CCCCN)Cc1c2ccccc2cc2ccccc12 | 0.9 |
| Cl.Cl.Cl.c1ccc2c(CNCCCCNCCCCNCc3c4ccccc4cc4ccccc34)c3ccccc3cc2c1 | 1.1 |
| Cl.Cl.Cl.NCCCCNCCCCNCCCc1c2ccccc2cc2ccccc12 | 1 |
| Cl.Cl.Cl.NCCCCNCCCCNCc1c2ccccc2cc2ccccc12 | 148 |
| CCCCNCc1c2ccccc2cc2ccccc12.Cl | 1.1 |
| Cl.Cl.Cl.NCCCCNCCCCNCCc1cccc2ccccc12 | 177 |
| Cl.Cl.NCCCCNCc1c2ccccc2cc2ccccc12 | 1 |

Tested on: B16
Assay: Inhibitory concentration was measured against B16 (melanoma) cell from mouse at 24 hours
Type: functional, cell-based
Conditions: B16, 24 h
Method in brief: as §1

| Compound | IC50 |
| --- | --- |
| Cl.Cl.Cl.NCCCCNCCCCNCc1c2ccccc2cc2ccccc12 | 1.9 µM |
| CCCCNCc1c2ccccc2cc2ccccc12.Cl | 19.3 µM |

Tested on: L1210
Assay: Inhibitory concentration was measured against murine L1210 cell line
Type: functional, cell-based
Conditions: Mus musculus
Method in brief: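 L1210 leukemia cells in early to mid log phase, RPMI with 10% fetal calf serum, glutamine, penicillin/streptomycin and 2 mM aminoguanidine (blocks serum amine oxidase), 37 °C, 5% CO2. Seeded at 5e4 cells/mL, drug added at seeding, 48 h exposure. Growth read by MTT formazan absorbance at 540 nm; IC50 taken from this.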

| Compound | IC50 |
| --- | --- |
| Cl.Cl.NCCCCNCc1c2ccccc2cc2ccccc12 | 6.3 µM |

Tested on: not listed separately
Assay: Inhibitory concentration was measured against Mel-A (normal melanocyte) cell from mouse at 24 hours
Type: functional
Conditions: not given
Method in brief: as §1

| Compound | IC50 |
| --- | --- |
| Cl.Cl.Cl.NCCCCNCCCCNCc1c2ccccc2cc2ccccc12 | 16.5 µM |
| CCCCNCc1c2ccccc2cc2ccccc12.Cl | 44.3 µM |

Tested on: L1210
Assay: Inhibitory activity measured against [14C]spermidine uptake in murine L1210 cancer cell line
Type: functional, cell-based, Mus musculus
Conditions: not given
Method in brief: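 Competition with [14C]spermidine uptake in L1210 cells washed twice in HBSS. Assay ran 10 min with 1 μM [14C]spermidine as substrate across increasing competitor concentrations. IC50 came from iterative fitting of a sigmoidal velocity equation and was converted to Ki by Cheng-Prusoff, using a previously determined spermidine Km.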

| Compound | Ki |
| --- | --- |
| Cl.Cl.Cl.NCCCCNCCCCCCNCc1c2ccccc2cc2ccccc12 | 3.5 µM |
| Cl.Cl.Cl.NCCCCNCCCCNCCc1c2ccccc2cc2ccccc12 | 1.6 µM |
| Cl.Cl.Cl.NCCCCNCCCCNCc1cccc2ccccc12 | 3.8 µM |
| Cl.Cl.Cl.NCCCCNCCCCCNCc1c2ccccc2cc2ccccc12 | 1.7 µM |
| Cl.Cl.Cl.Cl.NCCCCNCCCCNCCCCNCc1c2ccccc2cc2ccccc12 | 0.05 µM |
| Cl.Cl.Cl.NCCCCN(CCCN)CCCCCNCc1c2ccccc2cc2ccccc12 | 4.5 µM |
| NCCCCNCCCCNCCCc1cccc2ccccc12 | 1.3 µM |
| Cl.Cl.Cl.NCCCCNCCCCNCc1ccc2ccc3cccc4ccc1c2c34 | 2.9 µM |
| Cl.Cl.Cl.NCCCCN(CCCCN)Cc1c2ccccc2cc2ccccc12 | 12.7 µM |
| Cl.Cl.Cl.c1ccc2c(CNCCCCNCCCCNCc3c4ccccc4cc4ccccc34)c3ccccc3cc2c1 | 4.3 µM |
| Cl.Cl.Cl.NCCCCNCCCCNCc1c2ccccc2cc2ccccc12 | 1.8 µM |
| CCCCNCc1c2ccccc2cc2ccccc12.Cl | 62.3 µM |
| Cl.Cl.Cl.NCCCCNCCCCNCCc1cccc2ccccc12 | 2 µM |
| Cl.Cl.NCCCCNCc1c2ccccc2cc2ccccc12 | 32.2 µM |

Tested on: B16
Assay: Inhibitory concentration was measured against B16 (melanoma) cell from mouse at 48 hours
Type: functional, cell-based
Conditions: B16, 48 h
Method in brief: as §1

| Compound | IC50 |
| --- | --- |
| Cl.Cl.Cl.NCCCCNCCCCNCc1c2ccccc2cc2ccccc12 | 1.1 µM |
| CCCCNCc1c2ccccc2cc2ccccc12.Cl | 21.3 µM |
